Hits are enriched below; roughly 4.2% of the tested compounds scored in any of these assays.
GalR3 antagonist – human GalR3 antagonism; O60755; HEK293 GalR3-CNG cAMP membrane potential fluorescence; galR3 body fused to GalR1 C-terminus; inhibition, % at 3 µM; 0.44% of 360,000 active;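 active = inhibition above the screen-wide average plus 3 SD, cut at about 13% in these data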;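 also: forskolin and galanin both at EC90 stimulate the cells; cAMP rise reported by CNG channel membrane potential dye signal; 0% = forskolin plus galanin with DMSO and 100% = forskolin alone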
Target sequence (O60755 1-299 limits assumed): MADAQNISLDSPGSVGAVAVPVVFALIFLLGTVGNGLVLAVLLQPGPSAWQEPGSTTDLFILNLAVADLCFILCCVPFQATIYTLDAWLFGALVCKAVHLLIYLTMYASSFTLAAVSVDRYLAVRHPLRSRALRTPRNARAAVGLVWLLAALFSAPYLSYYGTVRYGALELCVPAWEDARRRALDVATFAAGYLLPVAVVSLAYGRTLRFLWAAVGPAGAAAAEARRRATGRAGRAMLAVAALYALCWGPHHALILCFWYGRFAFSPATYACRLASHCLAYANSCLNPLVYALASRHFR
TAAR1 antag – antagonists of human TAAR1; Q96RJ0; inhibition, % at 3 µM; AID 624466; CHO RD-HGA16 TAAR1, Fluo-8 calcium fluorescence, antagonist; 1.5% of 360,000 active;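 active = inhibition above a per-plate cutoff, the mean inhibition of test compounds on that plate plus 3 SD, cut at about 49% in these data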;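 also: 0% = DMSO plus EC80 beta-PEA response and 100% = DMSO alone without agonist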
Target sequence (Q96RJ0 whole entry, looked up): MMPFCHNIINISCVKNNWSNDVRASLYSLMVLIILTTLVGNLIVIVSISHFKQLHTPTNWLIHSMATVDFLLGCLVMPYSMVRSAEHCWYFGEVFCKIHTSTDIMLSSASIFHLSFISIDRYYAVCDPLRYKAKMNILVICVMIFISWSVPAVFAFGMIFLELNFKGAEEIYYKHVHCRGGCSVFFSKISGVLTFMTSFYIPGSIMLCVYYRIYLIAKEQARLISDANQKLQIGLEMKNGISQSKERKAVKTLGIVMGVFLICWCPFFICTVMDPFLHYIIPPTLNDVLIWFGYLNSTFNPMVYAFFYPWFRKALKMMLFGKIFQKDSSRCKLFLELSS
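Assay system: RD-HGA16 CHO cells with stable hTAAR1 and Gα16 / Reagent: EC80 β-phenethylamine stimulus / Doses: 3 µM, single point / Timing: dye loading 75 min at 37 °C, then 30 min room temperature / Measured by: Fluo-8 intracellular calcium dye fluorescence, real-time kinetic reads / Controls: vehicle wells and EC80 agonist wells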
OX1R antag-1 – blocks the human orexin 1 receptor. O43613. AID 434989. inhibition, % at 5 µM. 0.43% of 330,000 active. CHO/OX1R cells, Fluo-8 calcium fluorescence, orexin A;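 active = inhibition above its plate's threshold, mean inhibition of all tested compounds on the plate plus 3 SD, cut at about 37% in these data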;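 also: 0% = orexin A challenge wells and 100% = SB-334867-A antagonist wells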
CHO parental Ca – counter-screen for OX1R antagonists: effect in parental CHO cells | 0.63% of 330,000 active | parental CHO-K1, ATP-induced calcium, Fluo-8 fluorescence | inhibition, % at 5.6 µM;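 active = inhibition above that plate's mean sample inhibition plus 3 SD, cut at about 26% in these data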;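 also: 0% = ATP-challenged DMSO wells and 100% = DMSO wells without ATP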
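Test system: parental CHO cells; detection: calcium-sensitive Fluo-8 fluorescence; evaluation: percent inhibition of calcium signal; also added: ATP as calcium-mobilizing challenge; repeats: one well per compound; control set: ATP-challenged DMSO wells low, unchallenged DMSO wells high; compound: single nominal dose of 5.6 µM per compound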
TAAR1 agonist – human TAAR1 agonism | CHO RD-HGA16 TAAR1, Fluo-8 calcium fluorescence; vehicle wells 0%, saturating PEA agonist 100% | activation, % at 3 µM | 0.99% of 360,000 active | AID 624467;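 active = activation above the mean activation of all test compounds in the run plus 3 SD, cut at about 38% in these data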
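System: CHO-derived RD-HGA16 cells with stable Gα16 and human TAAR1. Times: 17-24 h plating, Fluo-8 75 min 37 °C, 30 min RT. Measured by: calcium-sensitive Fluo-8 signal, excitation 470-495, emission 515-575 nm. Read-out basis: % activation relative to PEA EC100 response. Control set: DMSO and PEA EC100. Repeats: no replicates (n 1).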
OX1R antag-2 – OX1R (human) antagonism | OX1R-expressing cells, FRET antagonist read-out | inhibition, % at 6.6 µM | 1.8% of 330,000 active; in the data active = inhibition mostly above about 38%, no sharp cut-off; inactive = mostly below about 40%;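 also: 0% = agonist challenge alone and 100% = reference antagonist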
* = called active by the depositor; nt = no result shown.

SMILES | GalR3 antagonist | TAAR1 antag | OX1R antag-1 | CHO parental Ca | TAAR1 agonist | OX1R antag-2
COc1cccc(C2=NOC(C(=O)NCc3ccccn3)C2)c1 (configuration not stated) | -0.4 | -21.5 | -5.9 | -6.4 | 45.1* | 5.0
Cc1ccc(C)c(NS(=O)(=O)c2cc(C(=O)N3CCc4ccccc4C3)ccc2Cl)c1 | -3.2 | 28.2 | -21.1 | -25.5 | 4.6 | 33.4
CC1CCN(c2ccc3c(c2)S(=O)(=O)c2cccc(C(=O)NC4CCCCC4)c2C3=O)CC1 | -0.5 | 71.5* | -0.7 | -2.6 | 40.8* | 31.2
COc1ccc(-n2c(Cn3nc(C(F)(F)F)cc3C)n[nH]c2=S)cc1 | -2.7 | -2.8 | -18.8 | -9.8 | 0.5 | 13.3
CSc1nc(N)cc(=O)[nH]1 | -5.1 | -17.4 | 2.4 | -3.4 | 1.9 | 6.1
Cc1sc2ncnc(N3CCC(C(=O)Nc4nnc(CC(C)C)s4)CC3)c2c1C | -1.2 | 20.2 | -32.4 | -23.1 | 2.7 | 19.6
CCOC(=O)c1ccc(NC(=O)CCc2nnc3ccc(N4CCCC4)nn23)cc1 | 2.3 | -24.0 | -14.9 | -22.6 | 30.3 | 24.1
CCc1ccc(-c2cc(C)no2)cc1S(=O)(=O)NCc1ccc(OC)c(OC)c1 | -1.1 | 9.2 | -22.4 | -12.4 | 1.1 | 22.6
O=C(C1=NN(c2ccccc2)C2C(=O)N(c3ccccc3)C(=O)C12)c1ccccc1 (configuration not stated) | -0.9 | -13.3 | -10.0 | -14.8 | 10.1 | 8.5
Cc1[nH]nc(-c2ccc(O)cc2O)c1-c1ccc(Cl)cc1 | -6.7 | 19.4 | 12.5 | 12.7 | 6.7 | -1.8
CNc1nc(-c2ccc3c(c2)CCN3C(=O)CC(C)(C)C)c(C)s1 | -5.6 | -0.4 | -18.2 | -17.5 | 0.5 | 30.6
Cc1cc(NC(=O)COC(=O)CCC(=O)c2ccc(F)cc2)no1 | -0.1 | 4.4 | -13.6 | -14.0 | 4.9 | 12.4
CCc1ccc(-c2cc(C)no2)cc1S(=O)(=O)NCCc1ccc(OC)c(OC)c1 | 11.5 | -20.0 | 7.4 | -12.8 | 0.8 | 42.8*
Cc1nc2ccc(NS(=O)(=O)c3ccc(F)c(F)c3)cc2s1 | -5.4 | 20.7 | 20.3 | 2.9 | 4.3 | 18.1
CCN(C(=O)COC(=O)c1cc(-c2ccc3cc(OC)ccc3c2)nc2ccccc12)C1CCS(=O)(=O)C1 (configuration not stated) | nt | nt | -17.5 | -7.0 | nt | 4.8
CN1C(=S)N(c2cccnc2)C(=O)/C1=C\c1ccc(C(C)(C)C)cc1 | -5.4 | 5.2 | 12.2 | -15.7 | 8.2 | 23.3
CCc1ccc(CCC(=O)Nc2nc(CC(C)=O)ns2)o1 | -5.5 | 22.1 | -8.2 | -8.1 | 5.0 | 3.3
Cc1ccc(OCc2cc(C(=O)NCc3cc(F)ccc3C)no2)cn1 | -7.9 | -1.0 | nt | nt | 20.3 | nt
CC1(C)CC(=O)C2=C(C1)NC1=C(C(=O)c3ccccc31)C2c1ccc(Cl)cc1 (configuration not stated) | 7.0 | 2.0 | 4.0 | -6.9 | 8.5 | 38.5
CCc1nc(SCC(=O)c2ccc3c(c2)OCCO3)c2ccccc2n1 | -3.7 | 31.9 | 4.9 | -27.2 | 12.5 | 57.7*
CC1(c2nnnn2Cc2ccccc2)CCC(=O)N1c1ccc(N2CCOCC2)cc1 (configuration not stated) | -0.7 | -14.5 | nt | nt | 2.0 | nt
Cn1ccc(NC(=O)c2ccc(Cl)cc2)n1 | -3.0 | -30.9 | -9.2 | -11.7 | 2.0 | 0.8
COc1ccc(C)cc1NC(=O)C1CCN(S(=O)(=O)c2ccccc2)CC1 | -0.9 | -19.6 | -18.4 | -7.2 | 3.2 | 9.0
CC(=O)Nc1nc2nc(-c3ccccc3)cc(-c3ccccc3)n2n1 | -3.3 | 12.3 | -30.4 | -15.2 | 5.0 | 27.6
CCOC(=O)C1=C(C)N2C(=C(C#N)[C@@H]1c1ccc(C(=O)OC)cc1)SC[C@@]2(O)C(C)(C)C | 5.5 | -19.6 | 17.0 | 0.5 | 4.2 | 52.6*
SMILES | GalR3 antagonist | TAAR1 antag | OX1R antag-1 | CHO parental Ca | TAAR1 agonist | OX1R antag-2
N#C/C(=C\c1ccc(Cl)c([N+](=O)[O-])c1)c1ccccn1 | -3.7 | -15.1 | -7.6 | -19.8 | 2.3 | 70.9*
O=C(c1ccc(Cl)c(S(=O)(=O)N2CCCCC2)c1)N1CCCC1 | 2.8 | -15.0 | -28.6 | -1.2 | 1.7 | 24.0
CN1c2ccccc2C(O)=C(C(=S)Nc2ccccc2)S1(=O)=O | 2.7 | -22.7 | -12.9 | -3.9 | 1.1 | 12.7
Cn1ccnc1C(=O)c1ccc(NN)c([N+](=O)[O-])c1 | -1.3 | 1.1 | -36.5 | -16.2 | -0.6 | 52.7*
CCC(=O)/C=C1/Sc2ccccc2N1CC | -5.2 | 2.3 | -26.2 | -17.7 | -1.2 | 35.4
COc1ccc(S(=O)(=O)N2CCOCC2)cc1N=Nc1sc(N)nc1-c1ccccc1 | -1.6 | 53.7* | -3.3 | -4.4 | 11.9 | 32.8
COc1cc(C2C(C#N)=C(C)NC(C)=C2C#N)cc(OC)c1OC | -6.2 | -13.6 | 5.0 | -9.6 | 9.7 | 13.7
CSc1cccc(NC(=O)/C=C/c2ccccc2)c1 | -0.3 | 18.6 | -15.9 | -22.9 | 1.5 | 26.0
Cc1ccc2oc3c(SCc4nc5ccccc5[nH]4)nc(C)nc3c2c1 | -0.3 | 45.8 | -8.6 | -23.6 | 3.2 | 58.0*
Cc1cc(C(=O)N/N=C/c2c(C)[nH]n(-c3ccccc3)c2=O)n[nH]1 | -1.6 | 12.4 | -8.1 | -8.4 | -1.8 | 20.5
Cc1c(Br)c(O)c(Br)c(O)c1/C=N/n1c(-c2ccccc2)n[nH]c1=S | nt | nt | -14.1 | -9.1 | nt | 43.8*
Cc1cccc(C(=O)NNC2=C(C(=O)C(F)(F)F)CCC2)c1O | -1.3 | 30.6 | -25.0 | -5.6 | 6.0 | 16.2
CC(C)(C)NC(=O)C1CCC(CNS(=O)(=O)c2cccc3nsnc23)CC1 (configuration not stated) | 0.6 | 75.7* | -12.9 | -3.6 | 41.8* | 38.7
Cc1nn(-c2ccccc2)nc1C(=O)Nc1nnc(C(F)(F)F)s1 | -4.3 | -12.6 | 0.5 | -2.9 | 4.1 | 41.1*
O=C(CN1C(=O)C2CC=CCC2C1=O)Nc1nc(-c2ccc(F)cc2)cs1 (configuration not stated) | -4.7 | 51.1* | 0.2 | -12.1 | 28.2 | 11.3
COc1ccccc1C(CNc1ncccc1[N+](=O)[O-])N(C)C (configuration not stated) | -2.8 | -7.2 | -12.3 | -12.7 | 1.1 | 67.2*
O=C(c1ccc(NS(=O)(=O)c2cccc([N+](=O)[O-])c2)cc1)N1CCCCCC1 | -1.0 | -5.4 | -21.7 | -9.8 | 4.2 | 23.8

Source: PubChem
